The text below walks through data of ChEMBL document CHEMBL4513216, “Probing the Open Global Health Chemical Diversity Library for Multistage-Active Starting Points for Next-Generation Antimalarials” (ACS Infect Dis, 2020).

The nature of the data set: Toxicity liver stage against HepG2, at 10uM. It counts as cell-based. Set-up: test concentration 10 uM, cell line HepG2-A16-CD81EGFP. As to conditions: human, HepG2-A16-CD81EGFP cells; read-out: INHIBITION
Put shortly:
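Uninfected HepG2-A16-CD81EGFP cells, 3 × 10^3 per well, 1536-well, plated on prespotted compound at 10 μM final, parasite-free screening media added to match infected plates; puromycin 10 μM positive, DMSO 0.5% negative; run in parallel with 48 h PbLuc assay at 37 °C, 5% CO2; viability by CellTiter-Glo luminescence, normalized to controls.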
In the case of `O=C(CCn1cnc2ccccc21)N1CCN2CCCCC2C1` (stereo unspecified), the cytotoxicity at 10 µM was -4.34%.

In the case of `Cn1cccc1C(=O)N1CCC2(CC1)CCN2S(C)(=O)=O`, the cytotoxicity at 10 µM stood at 8.73%.

Consider `CC(C)c1nc(C2CCCN2CC(=O)Nc2cccnc2)no1` (stereo unspecified), for which the cytotoxicity at 10 µM is -10.1%.

As for `OCc1ccc(CN(CCCn2ccnc2)Cc2ccncc2)o1`, the cytotoxicity at 10 µM was -4.41%.

`CCO[C@@H]1CC[C@H]2[C@H]1OCCN2C(=O)C1CCOCC1`: the cytotoxicity at 10 µM was -19.8%.

On to `CC(C(=O)N1CCN(c2cnccn2)CC1)n1cncn1` (stereo unspecified), for which the cytotoxicity at 10 µM came out at 8.37%.

For `Cc1cc(C(=O)N2CC[C@@H]3CN(C)S(=O)(=O)[C@@H]3CC2)no1`, the cytotoxicity at 10 µM is -7.55%.

In the case of `CN(C)[C@H]1CCN(c2ccnc(C(=O)NCc3ccco3)c2)C1`, the cytotoxicity at 10 µM worked out at 4.12%.

With `CCc1n[nH]c(C2CN(CC(=O)N(C)Cc3ccco3)CCO2)n1` (stereo unspecified), the cytotoxicity at 10 µM stood at 1.07%.

As for `COC(=O)c1cccn1C1CCN(Cc2cccnc2)CC1`, the cytotoxicity at 10 µM was -25.6%.

`Cc1ccc(F)cc1S(=O)(=O)Nc1ccc2c(C(=O)O)c[nH]c2c1`: the cytotoxicity at 10 µM was -3.53%.

On to `COc1ccc(CN(Cc2c[nH]cn2)CC2CCCO2)c(OC)c1` (stereo unspecified), for which the cytotoxicity at 10 µM is -26%.

For `COCCOc1nc(-c2ccccc2Cl)no1`, the cytotoxicity at 10 µM is 9.4%.

Turning to `CCS(=O)(=O)Cc1csc(-c2ccc(S(C)(=O)=O)cc2)n1`, the cytotoxicity at 10 µM was determined as 8.8%.

Consider `COc1cc(C(=O)N(Cc2ccco2)C2CC2)cc(OC)c1OC`, for which the cytotoxicity at 10 µM turned out to be 4.53%.

In the case of `COc1ccc(-n2cccn2)c(CN2CCC3(CCCN(C)C3=O)C2)c1` (stereo unspecified), the cytotoxicity at 10 µM came out at 10.2%.

Turning to `O=C(CCn1ccc2ccccc21)N1CCC(Nc2cccnc2)CC1`, the cytotoxicity at 10 µM turned out to be 9.08%.

`CNc1ncc(CN(C)C(=O)[C@@]23CNC[C@@H]2CN(C2CCCC2)C3)cn1`: the cytotoxicity at 10 µM came to 0.153%.

For the compound `Cc1noc2ncc(C(=O)NCC3CCOC3)cc12` (stereo unspecified), the cytotoxicity at 10 µM was -1.47%.

In the case of `CC(C)(C)n1nnnc1CN(CCc1ccccc1)Cc1ccccc1`, the cytotoxicity at 10 µM amounted to 4.91%.

Regarding `CC1c2ncc(CN3CCN(C)CC3)n2CCN1Cc1cccnc1` (stereo unspecified), the cytotoxicity at 10 µM is -2.12%.

`Cn1cnc(S(=O)(=O)N2CC3(CCN(Cc4ccncc4)C3)C2)c1`: the cytotoxicity at 10 µM is -113%.

Take `CCOc1ccccc1NC(=O)N(CCO)Cc1ccsc1`: the cytotoxicity at 10 µM worked out at 0.633%.

For `O=C(NCc1nc2ccccc2[nH]1)c1cc2n(n1)CCCO2`, the cytotoxicity at 10 µM is -5.43%.

Consider `CNc1ncccc1C(=O)N1CCc2c(nc(N)[nH]c2=O)C1`, for which the cytotoxicity at 10 µM was 3.61%.

As for `CN(C)C(=O)CN1CCCC1c1cccc(Cc2ccccc2F)n1` (stereo unspecified), the cytotoxicity at 10 µM was -6.94%.

Regarding `Cc1ccc(NC(=O)CS(=O)(=O)NC2CCC(C)CC2)nc1` (stereo unspecified), the cytotoxicity at 10 µM is -9.24%.

For the compound `Cc1nccc(C(=O)N2CCCC(c3cc(C(F)(F)F)[nH]n3)C2)n1` (stereo unspecified), the cytotoxicity at 10 µM is -4.59%.

With `O=C(NC[C@H]1OC[C@@H](NC2CCC(F)(F)CC2)[C@@H]1O)C1CCCC1`, the cytotoxicity at 10 µM is -77.9%.

For `CC(C)(C)CNC[C@H]1Cn2c(-c3ccccc3)cnc2CO1`, the cytotoxicity at 10 µM is -9.14%.

`Cc1cnn(CC2CCCN2C(=O)c2c(C)noc2C(C)C)c1` (stereo unspecified): the cytotoxicity at 10 µM is -0.502%.

Regarding `CCc1cc(NC(=O)N2CCC(Oc3cccnc3)C2)n(C)n1` (stereo unspecified), the cytotoxicity at 10 µM worked out at 5.95%.

Regarding `O=C(c1ccco1)N1CCC2(CCCN(c3ncccn3)C2)C1` (stereo unspecified), the cytotoxicity at 10 µM was -105%.

For the compound `c1cnnc(NCC2CN(Cc3cccc4c3OCCO4)CCO2)c1` (stereo unspecified), the cytotoxicity at 10 µM is -9.93%.

Regarding `CCNc1nc(C)c(C(=O)N2CCN(c3ncccc3C)CC2)s1`, the cytotoxicity at 10 µM was found to be 3.77%.

With `Fc1cnc(N2CCO[C@H]3[C@H](OCCN4CCCC4)CC[C@@H]32)nc1`, the cytotoxicity at 10 µM is 1.33%.

`CC(=O)c1cccc(CN2CCCC23CCN(c2ccccn2)CC3)c1`: the cytotoxicity at 10 µM was -15.4%.

For `Cc1cn(CC(=O)NC2CCC(C(=O)O)CC2)c2ccccc12` (stereo unspecified), the cytotoxicity at 10 µM was -0.214%.

As to `Cn1cncc1-c1nnc([C@H]2CCN(CC(C)(C)C)C2)o1`, the cytotoxicity at 10 µM was determined as 2.26%.

Turning to `Cc1cc(C(=O)NC2(c3cccc(F)c3)CCOCC2)no1`, the cytotoxicity at 10 µM is 1.42%.

On to `COc1ccc2c(C)c(C(=O)N3CCC(NC(C)=O)C3)oc2c1` (stereo unspecified), for which the cytotoxicity at 10 µM came to 7.72%.

Consider `CN1CCN(Cc2ccco2)Cc2cccnc21`, for which the cytotoxicity at 10 µM is 2.04%.

As for `COCCN1CCC2(CC1)CN(C(C)=O)c1ccc(C)cc12`, the cytotoxicity at 10 µM amounted to 3.77%.

On to `CCc1csc(CNC2CCN(c3ccc(C)cc3)CC2)n1`, for which the cytotoxicity at 10 µM was -10.8%.

For `c1cc(CN2CCN3C[C@H](Oc4cncnc4)C[C@H]3C2)ccn1`, the cytotoxicity at 10 µM is -108%.

Regarding `Cn1cccc1C(O)CNC(=O)c1ccc2nsnc2c1` (stereo unspecified), the cytotoxicity at 10 µM worked out at 4.4%.

For `O=C(CSc1ccccc1F)NS(=O)(=O)c1ccc2c(c1)OCCO2`, the cytotoxicity at 10 µM is -4.36%.

For the compound `CCCN(Cc1ccccc1O)S(=O)(=O)C(C)CC` (stereo unspecified), the cytotoxicity at 10 µM is 9.02%.

`NS(=O)(=O)CCNC(=O)c1cc2cccc(F)c2o1`: the cytotoxicity at 10 µM stood at 2.46%.

As for `O=C1COC2(CCN(CC3CC3)CC2)CN1c1ccsc1`, the cytotoxicity at 10 µM is -79.2%.

`C[S+]([O-])c1nncn1CC(=O)c1cccc(Cl)c1` (stereo unspecified): the cytotoxicity at 10 µM was -1.02%.

On to `O=C1COC2(COCCN(c3cnccn3)C2)CN1c1cccc(F)c1` (stereo unspecified), for which the cytotoxicity at 10 µM is -104%.

For the compound `CC(=O)N1[C@H](CN(C)C)C[C@@H]2CN(C(=O)c3cccc(F)c3)CC[C@@H]21`, the cytotoxicity at 10 µM amounted to 5.85%.

For `CC(C)n1c(=O)c2sccc2n(CC(=O)Nc2ccccc2)c1=O`, the cytotoxicity at 10 µM is 8.02%.

On to `COCCNC(=O)[C@H]1C[C@@H]2CCN(c3nncs3)C[C@H]2O1`, for which the cytotoxicity at 10 µM was -2.12%.

`COCCN1CCC(NC(=O)NCC2(c3cccc(F)c3)CC2)C1` (stereo unspecified): the cytotoxicity at 10 µM was 5.59%.

Take `CC(C)N(CCSc1ncnc2[nH]ncc12)C(C)C`: the cytotoxicity at 10 µM worked out at 0.25%.

`Cc1cccc(CC(=O)N2CCCC(c3n[nH]c4nccnc34)C2)c1` (stereo unspecified): the cytotoxicity at 10 µM is -8.52%.

On to `Cc1ccc(C(=O)N2CCc3c(CNc4ncccn4)cncc3C2)o1`, for which the cytotoxicity at 10 µM is 9.21%.

As to `CC(C)(C)CN1CCCC12CCN(S(=O)(=O)c1ccccc1)C2` (stereo unspecified), the cytotoxicity at 10 µM is -67.5%.

Consider `O=C([C@H]1CCCO1)N1CCC2(CC1)C(=O)N(CC1CC1)c1ccccc12`, for which the cytotoxicity at 10 µM came out at 8.5%.

As to `Cc1cc(C)n(C2CN(CC(=O)N(C)Cc3ccco3)C2)n1`, the cytotoxicity at 10 µM is -4.42%.

On to `O=C(COCC1CC1)N1CCCC(n2cccn2)C1` (stereo unspecified), for which the cytotoxicity at 10 µM is 4.6%.

As to `O=S(=O)(C1CC1)N1CCCC2(COCCN(c3nncs3)C2)C1` (stereo unspecified), the cytotoxicity at 10 µM amounted to 5.22%.

In the case of `CCn1nc(C)c(CCNC(=O)C2CCCN(C(N)=O)C2)c1C` (stereo unspecified), the cytotoxicity at 10 µM is -11.2%.

Turning to `COc1ccccc1Oc1cncc(C2CCCN(C)C2)n1` (stereo unspecified), the cytotoxicity at 10 µM was -3.8%.

`COCCCN(Cc1ccncc1)c1ncc(C#N)cc1Cl`: the cytotoxicity at 10 µM is 4.98%.

For the compound `O=C(c1ccc(F)cc1)N1CCC2(CC1)CC(N1CCOCC1)C2`, the cytotoxicity at 10 µM is -7.52%.

With `Cc1cnc(C)c(N2CCC(C(=O)O)(n3ccc(C(C)(C)C)n3)CC2)n1`, the cytotoxicity at 10 µM was found to be 20.4%.

With `COCCN1CCC(C(=O)N(C)CCOc2ccc(C)cc2Cl)C1` (stereo unspecified), the cytotoxicity at 10 µM is 13.4%.

For `CC(C)N1C(=O)CN(CCCO)CC1(C)C`, the cytotoxicity at 10 µM came out at 2.04%.

As for `O=C1CO[C@H]2CN(C3CCOCC3)C[C@H]2N1Cc1ccncc1`, the cytotoxicity at 10 µM turned out to be 5.89%.

For the compound `CC(C)COCC1CN(Cc2cnn(C)c2)Cc2ncn(C)c21` (stereo unspecified), the cytotoxicity at 10 µM amounted to 0.588%.

Regarding `Cc1onc(N)c1S(=O)(=O)N1CCCCC1C` (stereo unspecified), the cytotoxicity at 10 µM came to 12.4%.

As for `CC(C)N(C)Cc1nnc2n1CCN(S(=O)(=O)C1CC1)CC2`, the cytotoxicity at 10 µM is -1.13%.

With `NC(=O)c1cc(C2CCCN(Cc3ccc4c(c3)OCCO4)C2)n[nH]1` (stereo unspecified), the cytotoxicity at 10 µM is -7%.

With `O=C(NCCc1ccccn1)[C@@]12CCO[C@@H]1CCN(CC1CC1)C2`, the cytotoxicity at 10 µM was 5.79%.

Take `CN1C(=O)C[C@H]2[C@H]1CCN2Cc1cccc(C#N)c1`: the cytotoxicity at 10 µM was -75.6%.

`Cc1ccc2cnn(CCC(=O)Nc3nc(C)c(C)s3)c2c1`: the cytotoxicity at 10 µM turned out to be 2.57%.

For `CC(CCNC(=O)NCCc1ccc(S(N)(=O)=O)cc1)c1ccccc1` (stereo unspecified), the cytotoxicity at 10 µM is -17.4%.

As for `O=C(O)c1ccnc(-c2ccnc(N3CCC(F)(F)CC3)n2)c1`, the cytotoxicity at 10 µM is -12.3%.

With `C[C@@H]1CN(C2Cc3ccccc3C2)CC[C@@]1(O)C1CCOCC1`, the cytotoxicity at 10 µM was -4.04%.

Regarding `O=C(CC1COCCN1)NCCc1nc(Cc2ccccc2)no1` (stereo unspecified), the cytotoxicity at 10 µM is -2.81%.

In the case of `O=C(c1ccccn1)N1CCC(c2nc(O)cc(-c3ccncc3)n2)C1` (stereo unspecified), the cytotoxicity at 10 µM was -4.7%.

With `O=C(NCCN1CCCCC1)c1ccoc1`, the cytotoxicity at 10 µM is -11.3%.

Regarding `CC(C)c1nncn1CCNC(=O)c1ccc(Cl)cc1O`, the cytotoxicity at 10 µM was -5.01%.

As for `CN(C)CC1CN(C(=O)NCc2ccccc2)Cc2nccn2C1` (stereo unspecified), the cytotoxicity at 10 µM was -3.91%.

On to `CCn1nc(C)c2nc(C(C)C)nc(NC)c21`, for which the cytotoxicity at 10 µM worked out at 7.19%.

Take `COc1cc(CNCC(C)O)cc(Cl)c1OCc1ccc(C)cc1` (stereo unspecified): the cytotoxicity at 10 µM was -5.23%.

On to `CCn1cncc1CN(Cc1ccc(OC)cc1OC)CC1CCCO1` (stereo unspecified), for which the cytotoxicity at 10 µM is -18%.

Regarding `Cc1ncsc1CN1C[C@@H]2CN(S(C)(=O)=O)CCO[C@@H]2C1`, the cytotoxicity at 10 µM is -105%.

As for `CCc1cc(NCc2cccnc2N2CCCCC2)n2ncnc2n1`, the cytotoxicity at 10 µM worked out at 10.5%.

As for `COc1c(CNCc2cccc(Cn3ccnc3)c2)c(C)nn1C`, the cytotoxicity at 10 µM worked out at 5.61%.

With `COC[C@@]12CC[C@@H](N3CCOCC3)C[C@H]1CCN(c1cc(C)ccn1)C2`, the cytotoxicity at 10 µM is -3.53%.

As to `Cc1ncc2c(n1)CN(c1ncnc3[nH]ccc13)CC2`, the cytotoxicity at 10 µM is -8.92%.

With `CCN(CC)c1ncc(Cl)c(C(=O)NC2CC2)n1`, the cytotoxicity at 10 µM is -33.5%.
